In ChEMBL document CHEMBL1275312, “Synthesis of new pyrrolo[2,3-d]pyrimidine derivatives as antibacterial and antifungal agents” (2010):
Values after ≈ are worked out from the molar mass of the structure shown.

Columns and labels:
Type in all cases: functional
Staphylococcus aureus [1] = experiment: Antimicrobial activity against Staphylococcus aureus NCTC 7447 at 5 mg/ml after 24 hrs by agar well diffusion assay; conditions: NCTC 7447, 24 h, read-out: IZ
Outline: (§1)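 Agar well diffusion against S. aureus NCTC-7447 and E. coli NCTC-10416 (maintained on Mueller-Hinton agar, 24 h, 37 ± 1 °C) and C. albicans ATCC-10145 (Sabouraud dextrose agar, 48 h, 28 ± 1 °C). Inocula: colonies suspended in 5 mL sterile saline. Wells pre-incubated 1 h in refrigerator, then incubated 24 h at 37 °C (bacteria) or 48 h at 28 °C (fungi). Inhibition zone diameter measured. DMSO blank.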

Candida albicans = experiment: Antimicrobial activity against Candida albicans ATCC 10145 at 5 mg/ml after 48 hrs by agar well diffusion assay; conditions: ATCC 10145, 48 h, read-out: IZ; outline: as §1
Escherichia coli [2] = experiment: Antimicrobial activity against Escherichia coli NCTC 10416 at 5 mg/ml after 24 hrs by agar well diffusion assay; conditions: NCTC 10416, 24 h, read-out: IZ; outline: as §1
Staphylococcus aureus [3] = experiment: Antimicrobial activity against Staphylococcus aureus NCTC 7447 by twofold serial dilution method
Outline: (§2)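 MIC by two-fold serial dilution, limited to compounds giving inhibition zones of at least 18 mm in the well diffusion screen. Strains: S. aureus NCTC-7447 and E. coli NCTC-10416 on Mueller-Hinton agar at 37 ± 1 °C; C. albicans ATCC-10145 on Sabouraud dextrose agar at 28 ± 1 °C. Inocula were colony suspensions in sterile saline. MIC taken as the lowest concentration (highest dilution) inhibiting growth.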

Escherichia coli [4] = experiment: Antimicrobial activity against Escherichia coli NCTC 10416 by twofold serial dilution method; outline: as §2

| SMILES | zone of inhibition at 5000 µg/mL (Staphylococcus aureus [1]) | zone of inhibition at 5000 µg/mL (Candida albicans) | zone of inhibition at 5000 µg/mL (Escherichia coli [2]) | MIC (Staphylococcus aureus [3]) | MIC (Escherichia coli [4]) |
| --- | --- | --- | --- | --- | --- |
| Clc1ccc(-c2cc3c(ncn4nnnc34)n2-c2ccccc2)cc1 | 14 mm | 17 mm | 15 mm |  |  |
| CCO/C=N/c1c(C#N)cc(-c2ccc(F)cc2)n1-c1ccccc1 | 13 mm | 16 mm | 13 mm |  |  |
| CCO/C=N/c1c(C#N)cc(-c2ccccc2)n1-c1ccccc1 | 16 mm | 19 mm | 17 mm |  |  |
| Nc1ncnc2c1cc(-c1ccc(Cl)cc1)n2-c1ccccc1 | 17 mm | 16 mm | 16 mm |  |  |
| Cc1ccc(-c2cc3c(N)ncnc3n2-c2ccccc2)cc1 | 23 mm | 25 mm | 14 mm | 2500 µg/mL (≈ 8.32 mM) |  |
| N=c1c2cc(-c3ccc(F)cc3)n(-c3ccccc3)c2ncn1N | 17 mm | 15 mm | 15 mm |  |  |
| N=c1c2cc(-c3ccc(Br)cc3)n(-c3ccccc3)c2ncn1N | 25 mm | 27 mm | 27 mm | 310 µg/mL (≈ 0.815 mM) | 1250 µg/mL (≈ 3.29 mM) |
| Fc1ccc(-c2cc3c(ncn4nnnc34)n2-c2ccccc2)cc1 |  | 11 mm |  |  |  |
| C/C=N\c1ncnc2c1cc(-c1ccc(Cl)cc1)n2-c1ccccc1 | 17 mm | 17 mm | 16 mm |  |  |
| Brc1ccc(-c2cc3c(ncn4ncnc34)n2-c2ccccc2)cc1 | 19 mm | 19 mm | 14 mm |  |  |
| Fc1ccc(-c2cc3c(ncn4ncnc34)n2-c2ccccc2)cc1 | 17 mm | 17 mm | 16 mm |  |  |
| Fc1ccc(-c2cc3c(Cl)ncnc3n2-c2ccccc2)cc1 | 15 mm | 15 mm | 13 mm |  |  |
| Cc1ccc(-c2cc3c(ncn4ncnc34)n2-c2ccccc2)cc1 |  | 11 mm |  |  |  |
| CCO/C=N/c1c(C#N)cc(-c2ccc(Cl)cc2)n1-c1ccccc1 |  | 11 mm |  |  |  |
| Clc1ncnc2c1cc(-c1ccc(Br)cc1)n2-c1ccccc1 | 16 mm | 17 mm | 17 mm |  |  |
| Cc1ccc(-c2cc3c(NN)ncnc3n2-c2ccccc2)cc1 | 14 mm | 17 mm | 13 mm |  |  |
| Clc1ccc(-c2cc3c(Cl)ncnc3n2-c2ccccc2)cc1 | 12 mm | 12 mm | 13 mm |  |  |
| Nc1nc(N)c2cc(-c3ccccc3)n(-c3ccccc3)c2n1 | 24 mm | 24 mm | 13 mm | 620 µg/mL (≈ 2.06 mM) |  |
| N=c1c2cc(-c3ccccc3)n(-c3ccccc3)c2ncn1N | 21 mm | 23 mm | 16 mm | 1250 µg/mL (≈ 4.15 mM) |  |
| C/C=N/c1ncnc2c1cc(-c1ccc(C)cc1)n2-c1ccccc1 | 16 mm | 15 mm | 17 mm |  |  |
| Cc1ccc(-c2cc3c(=N)n(N)cnc3n2-c2ccccc2)cc1 | 21 mm | 21 mm | 20 mm | 620 µg/mL (≈ 1.97 mM) | 2500 µg/mL (≈ 7.93 mM) |
| Brc1ccc(-c2cc3c(ncn4nnnc34)n2-c2ccccc2)cc1 | 16 mm | 17 mm | 15 mm |  |  |

| SMILES | zone of inhibition at 5000 µg/mL (Staphylococcus aureus [1]) | zone of inhibition at 5000 µg/mL (Candida albicans) | zone of inhibition at 5000 µg/mL (Escherichia coli [2]) | MIC (Staphylococcus aureus [3]) | MIC (Escherichia coli [4]) |
| --- | --- | --- | --- | --- | --- |
| Nc1nc(N)c2cc(-c3ccc(Cl)cc3)n(-c3ccccc3)c2n1 | 24 mm | 23 mm | 14 mm | 1250 µg/mL (≈ 3.72 mM) |  |
| Cc1nc(N)c2cc(-c3ccccc3)n(-c3ccccc3)c2n1 | 20 mm | 21 mm | 18 mm | 1250 µg/mL (≈ 4.16 mM) | 2500 µg/mL (≈ 8.32 mM) |
| Cc1ccc(-c2cc3c(Cl)ncnc3n2-c2ccccc2)cc1 | 12 mm | 16 mm | 13 mm |  |  |
| Cc1nc(N)c2cc(-c3ccc(Cl)cc3)n(-c3ccccc3)c2n1 | 25 mm | 24 mm | 14 mm | 620 µg/mL (≈ 1.85 mM) |  |
| Clc1ccc(-c2cc3c(ncn4ncnc34)n2-c2ccccc2)cc1 | 17.5 mm | 18 mm | 18 mm |  |  |
| Cc1ccc(-c2cc3c(N)nc(N)nc3n2-c2ccccc2)cc1 | 25 mm | 23 mm | 19 mm | 620 µg/mL (≈ 1.97 mM) | 2500 µg/mL (≈ 7.93 mM) |
| NNc1ncnc2c1cc(-c1ccccc1)n2-c1ccccc1 | 27 mm | 31 mm | 18 mm | 620 µg/mL (≈ 2.06 mM) | 2500 µg/mL (≈ 8.3 mM) |
| CCO/C=N/c1c(C#N)cc(-c2ccc(C)cc2)n1-c1ccccc1 |  |  | 11 mm |  |  |
| CC1(C)S[C@@H]2[C@H](NC(=O)[C@H](N)c3ccccc3)C(=O)N2[C@H]1C(=O)O [AMPICILLIN] | 9 mm |  | 9 mm | 620 µg/mL (≈ 1.77 mM) | 1250 µg/mL (≈ 3.58 mM) |
| C/C=N\c1ncnc2c1cc(-c1ccccc1)n2-c1ccccc1 | 21 mm | 21 mm | 16 mm | 1250 µg/mL (≈ 4 mM) |  |
| Clc1ncnc2c1cc(-c1ccccc1)n2-c1ccccc1 | 13 mm | 16.5 mm | 14 mm |  |  |
| c1ccc(-c2cc3c(ncn4ncnc34)n2-c2ccccc2)cc1 | 13 mm | 17 mm | 16 mm |  |  |
| NNc1ncnc2c1cc(-c1ccc(Br)cc1)n2-c1ccccc1 | 25 mm | 23 mm | 15 mm | 620 µg/mL (≈ 1.63 mM) |  |
| OC(Cn1cncn1)(Cn1cncn1)c1ccc(F)cc1F [FLUCONAZOLE] |  | 26 mm |  |  |  |
| c1ccc(-c2cc3c(ncn4nnnc34)n2-c2ccccc2)cc1 | 16 mm | 17 mm | 16 mm |  |  |
| NNc1ncnc2c1cc(-c1ccc(F)cc1)n2-c1ccccc1 | 31 mm | 32 mm | 20 mm | 310 µg/mL (≈ 0.971 mM) | 1250 µg/mL (≈ 3.91 mM) |
| CN(C)[C@@H]1C(O)=C(C(N)=O)C(=O)[C@@]2(O)C(O)=C3C(=O)c4c(O)cccc4[C@@](C)(O)[C@H]3C[C@@H]12 [TETRACYCLINE] | 20 mm |  | 18 mm |  |  |
| Cc1ccc(-c2cc3c(N)nc(C)nc3n2-c2ccccc2)cc1 | 17 mm | 16 mm | 14 mm |  |  |
| CCO/C=N/c1c(C#N)cc(-c2ccc(Br)cc2)n1-c1ccccc1 |  | 11 mm |  |  |  |
| Nc1ncnc2c1cc(-c1ccccc1)n2-c1ccccc1 | 15 mm | 20 mm | 14 mm |  |  |
| NNc1ncnc2c1cc(-c1ccc(Cl)cc1)n2-c1ccccc1 | 17 mm | 19 mm | 16 mm |  |  |
| N=c1c2cc(-c3ccc(Cl)cc3)n(-c3ccccc3)c2ncn1N | 21 mm | 27 mm | 22 mm | 310 µg/mL (≈ 0.923 mM) | 1250 µg/mL (≈ 3.72 mM) |
